In brackets after ≈: the same amount, converted by molar mass.
Experiments:
[1] = WHO-TDR: Cytotoxicity; assay type: toxicity, cell-based; details: human, MRC5 cells
Plasmodium falciparum K1 = assay: WHO-TDR: Malaria; assay type: functional, organism-based, Homo sapiens; details: Erythrocyte
Summary of the method: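 This whole-organism screen covered 10,000 drug-likeness-filtered and reactive-group-filtered compounds from Life Chemicals. The target was the Plasmodium falciparum K1 strain in human red blood cells, and the readout was antiplasmodial IC50.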

Trypanosoma cruzi = assay: WHO-TDR: Chagas disease; assay type: functional, organism-based, Homo sapiens; details: MRC5
Summary of the method: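 Each IC50 reflects antiparasitic potency against intracellular amastigotes of Trypanosoma cruzi Tulahuen CL2 beta-galactosidase strain. These were cultured in MRC-5SV2 human lung fibroblasts and exposed to a 10,000-compound diverse Life Chemicals library screened according to published standard procedures with a reference drug as positive control.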

[2] = test system: Trypanosoma brucei brucei; assay: WHO-TDR: Human African Trypanosomiasis (HAT); assay type: functional, organism-based; details: Squib-427
Summary of the method: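 Screening used a 10,000-compound diverse library supplied by Life Chemicals and filtered for drug-likeness and reactive groups. Whole bloodstream-form parasites of Trypanosoma brucei Squib 427 strain were assayed according to previously published standard procedures, with reference drugs as positive controls. The reported measure is IC50, reflecting antiparasitic potency.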

Leishmania infantum = assay: WHO-TDR: Leishmaniasis; assay type: functional, organism-based, Mus musculus; details: Macrophage
Summary of the method: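 The screened collection came from Life Chemicals: 10,000 diverse compounds selected after filtering for drug-likeness and reactive groups. Each was tested in a whole-organism assay against Leishmania infantum MHOM/MA(BE)/67 amastigotes inside murine peritoneal macrophages, using previously published standard procedures and a reference drug as positive control. Results are IC50 values for antiparasitic potency.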

Schistosoma mansoni = assay: WHO-TDR: Schistosomiasis; assay type: functional; set-up: concentration or dose not given beside the values
Summary of the method: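 Values are reported as percent inhibition and IC50. They come from a whole-organism screen of a 10,000-compound diverse Life Chemicals library against larval and/or adult worms of Schistosoma mansoni, Puerto Rican strain. The library had been filtered for drug-likeness and reactive groups.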

Onchocerca lienalis = assay: (§1) WHO-TDR: Onchocerciasis; assay type: functional; set-up: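 at 12.5 µM on microfilariae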
Summary of the method: (§2)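 Values are reported as percent inhibition and as IC50. They come from a whole-organism screen of a 10,000-compound diverse Life Chemicals library against microfilariae of Onchocerca ochengi or Onchocerca lienalis. The screen followed previously published standard procedures, with reference drugs as positive controls.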

Onchocerca ochengi = assay: as §1; assay type: functional; set-up: concentration or dose not given beside the values; summary of the method: as §2;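 also: at 12.5 µM on microfilariae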
Brugia malayi = assay: WHO-TDR: Lymphatic Filariasis; assay type: functional; set-up: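 tested at 10 µM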
Summary of the method: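 Values are percent inhibition and IC50 from a whole-organism screen against Brugia malayi microfilariae. The compounds, 10,000 in all, came from a diverse Life Chemicals library filtered for drug-likeness and reactive groups.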

Row | Structure (SMILES) | IC50 [1] | IC50 (Plasmodium falciparum K1) | IC50 (Trypanosoma cruzi) | IC50 [2] | IC50 (Leishmania infantum) | % Inhibition (Schistosoma mansoni) | % Inhibition (Onchocerca lienalis) | % Inhibition (Onchocerca ochengi) | % Inhibition (Brugia malayi)
1 | CCN(CC)CCSc1ccc(-c2sc(-c3ccc(F)cc3)nc2C)nn1 | > 12.1 µg/mL | 0.5 µg/mL (≈ 1.24 µM) | 3.25 µg/mL (≈ 8.09 µM) | 0.314 µg/mL (≈ 0.78 µM) | 3.82 µg/mL (≈ 9.49 µM) | 0% | 6.7% | – | –
2 | COc1ccc(-c2nnc(NC(=O)c3cccc(C(F)(F)F)c3)o2)cc1 | 10.1 µg/mL (≈ 27.9 µM) | > 10.9 µg/mL | 0.844 µg/mL (≈ 2.32 µM) | > 10.9 µg/mL | > 10.9 µg/mL | 0% | 0% | – | –
3 | CN(C)CCCN(C(=O)c1ccccc1F)c1nc2c(Cl)cccc2s1 | 3.81 µg/mL (≈ 9.73 µM) | 0.848 µg/mL (≈ 2.16 µM) | 4.41 µg/mL (≈ 11.3 µM) | 0.237 µg/mL (≈ 0.605 µM) | 4.16 µg/mL (≈ 10.6 µM) | 0% | 13.3% | – | –
4 | CN(CC1CCCO1)S(=O)(=O)c1ccc(C(=O)Nc2nc3c(s2)CSc2ccccc2-3)cc1 (stereo not given) | 3 µg/mL (≈ 5.99 µM) | > 9.73 µg/mL | 0.521 µg/mL (≈ 1.04 µM) | 0.487 µg/mL (≈ 0.971 µM) | 4.87 µg/mL (≈ 9.71 µM) | 41.7% | 13.3% | – | –
5 | O=C(CSc1nnc(NC(=O)c2cc(Cl)ccc2Cl)s1)Nc1ccc2c(c1)OCO2 | 1.94 µg/mL (≈ 4.02 µM) | 8.18 µg/mL (≈ 16.9 µM) | 0.409 µg/mL (≈ 0.847 µM) | 4.25 µg/mL (≈ 8.8 µM) | 4.25 µg/mL (≈ 8.8 µM) | 0% | 13.3% | – | –
6 | COc1cccc(NC(=O)CSc2nc(-c3ccccc3Cl)ns2)c1 | > 11.8 µg/mL | 0.24 µg/mL (≈ 0.612 µM) | > 11.8 µg/mL | > 11.8 µg/mL | > 11.8 µg/mL | – | 6.7% | – | –
7 | O=C(Nc1nc(-c2ccccn2)cs1)c1cc(Cl)sc1Cl | 3.89 µg/mL (≈ 10.9 µM) | > 10.7 µg/mL | 0.069 µg/mL (≈ 0.194 µM) | 0.182 µg/mL (≈ 0.511 µM) | > 10.7 µg/mL | – | 80% | – | –
8 | O=C(Nc1ccc2c(c1)N(C(=O)c1cccs1)CC2)c1cc2ccccc2oc1=O | > 12.5 µg/mL | > 12.5 µg/mL | > 12.5 µg/mL | > 12.5 µg/mL | 0.404 µg/mL (≈ 0.97 µM) | 16.7% | – | 0% | 0%
9 | Cc1n[nH]c(C)c1CCc1nc(-c2ccc(Cl)cc2)no1 | > 9.08 µg/mL | 1.14 µg/mL (≈ 3.78 µM) | 1.8 µg/mL (≈ 5.96 µM) | 2.13 µg/mL (≈ 7.03 µM) | > 9.08 µg/mL | 0% | – | 100% | 0%
10 | Cc1cc(-c2nnc(NC(=O)c3nc4ccccc4s3)o2)nn1C | > 10.2 µg/mL | > 10.2 µg/mL | 3.72 µg/mL (≈ 10.9 µM) | > 10.2 µg/mL | > 10.2 µg/mL | 0% | – | 100% | 33.33%
11 | O=S(=O)(CCCOc1ccc(F)cc1)NCCCc1ccccc1 | 10.5 µg/mL (≈ 30 µM) | > 10.5 µg/mL | > 10.5 µg/mL | > 10.5 µg/mL | > 10.5 µg/mL | 0% | – | 100% | 0%
12 | O=C(NCCNc1ccc(Nc2ccccn2)nn1)c1cccc(C(F)(F)F)c1 | 10.1 µg/mL (≈ 25 µM) | 5.09 µg/mL (≈ 12.6 µM) | > 12.1 µg/mL | 6.4 µg/mL (≈ 15.9 µM) | > 12.1 µg/mL | 0% | – | 100% | 50%
13 | Cc1cccc(Nc2ccc(NCCNS(=O)(=O)c3ccc(F)cc3)nn2)n1 | > 12.1 µg/mL | 0.582 µg/mL (≈ 1.45 µM) | > 12.1 µg/mL | 4.06 µg/mL (≈ 10.1 µM) | > 12.1 µg/mL | 0% | – | 100% | 50%
14 | CCOc1ncccc1C(=O)N1CCN(c2ccc(-c3ccc(Cl)cc3)nn2)CC1 | > 12.7 µg/mL | > 12.7 µg/mL | 8.92 µg/mL (≈ 21 µM) | > 12.7 µg/mL | > 12.7 µg/mL | 100% | – | 0% | 0%
15 | O=C(CCSc1ccccc1)NCCOc1ccc2nnc(-c3ccc(F)cc3)n2n1 | > 13.1 µg/mL | > 13.1 µg/mL | > 13.1 µg/mL | > 13.1 µg/mL | 0.425 µg/mL (≈ 0.971 µM) | 41.7% | – | 0% | 33.33%
16 | O=C(CN1CCN(c2nccn2-c2cccc(Cl)c2)CC1)N1CCc2ccccc21 | 14.2 µg/mL (≈ 33.6 µM) | 7.54 µg/mL (≈ 17.9 µM) | 5.05 µg/mL (≈ 12 µM) | 4.69 µg/mL (≈ 11.1 µM) | 0.481 µg/mL (≈ 1.14 µM) | 0% | – | 75% | 0%
17 | O=C(Nc1nc(-c2ccc3c(c2)OCCO3)cs1)C1CCN(S(=O)(=O)c2ccc(Cl)cc2)CC1 | 2.74 µg/mL (≈ 5.28 µM) | 8.56 µg/mL (≈ 16.5 µM) | 0.697 µg/mL (≈ 1.34 µM) | 0.586 µg/mL (≈ 1.13 µM) | > 15.6 µg/mL | 0% | – | 50% | 0%
18 | Cc1ccnc(Nc2ccc(NCCNC(=O)c3cccc(C(F)(F)F)c3)nn2)c1 | 9.41 µg/mL (≈ 22.6 µM) | 1.48 µg/mL (≈ 3.56 µM) | > 12.5 µg/mL | > 12.5 µg/mL | > 12.5 µg/mL | 0% | – | 100% | 0%
19 | COc1cccc(OCC(=O)N2CCN(c3nccn3-c3cccc(Cl)c3)CC2)c1 | > 13.9 µg/mL | 12.2 µg/mL (≈ 28.5 µM) | 9.15 µg/mL (≈ 21.4 µM) | 4.61 µg/mL (≈ 10.8 µM) | 0.45 µg/mL (≈ 1.05 µM) | 0% | – | 0% | 0%
20 | CC(C)(C)C(=O)N1CCN(c2ccc(-c3ccncc3)nn2)CC1 | > 9.76 µg/mL | > 9.76 µg/mL | > 9.76 µg/mL | > 9.76 µg/mL | > 9.76 µg/mL | 100% | – | 0% | 33.33%
21 | CCc1nnc(NS(=O)(=O)c2ccc(NC(=O)c3ccc(S(=O)(=O)N4CCCCC4C)cc3)cc2)s1 (stereo not given) | > 16.5 µg/mL | 13.4 µg/mL (≈ 24.4 µM) | > 16.5 µg/mL | 5.34 µg/mL (≈ 9.71 µM) | > 16.5 µg/mL | 0% | – | 100% | 0%
22 | O=C(CC(c1ccccc1)c1ccccc1)NCCCn1nc(-c2ccncc2)ccc1=O | > 13.2 µg/mL | 5.95 µg/mL (≈ 13.6 µM) | 5.91 µg/mL (≈ 13.5 µM) | 7.53 µg/mL (≈ 17.2 µM) | > 13.2 µg/mL | 0% | – | 100% | 0%
23 | COc1cccc(NC(=O)NCCNc2ccc(Nc3cccc(C)n3)nn2)c1 | > 11.8 µg/mL | 4.98 µg/mL (≈ 12.6 µM) | > 11.8 µg/mL | 4.13 µg/mL (≈ 10.5 µM) | > 11.8 µg/mL | 0% | – | 100% | 0%

From ChEMBL document CHEMBL2093137, “WHO-TDR NTD Screening”
